Assay results pooled from the literature.
Compare with care: the assays were run in different laboratories.
Target: Rhodopsin kinase GRK1 (GRK1, Homo sapiens, UniProt Q15835)
One construct used (Q15835 1-563): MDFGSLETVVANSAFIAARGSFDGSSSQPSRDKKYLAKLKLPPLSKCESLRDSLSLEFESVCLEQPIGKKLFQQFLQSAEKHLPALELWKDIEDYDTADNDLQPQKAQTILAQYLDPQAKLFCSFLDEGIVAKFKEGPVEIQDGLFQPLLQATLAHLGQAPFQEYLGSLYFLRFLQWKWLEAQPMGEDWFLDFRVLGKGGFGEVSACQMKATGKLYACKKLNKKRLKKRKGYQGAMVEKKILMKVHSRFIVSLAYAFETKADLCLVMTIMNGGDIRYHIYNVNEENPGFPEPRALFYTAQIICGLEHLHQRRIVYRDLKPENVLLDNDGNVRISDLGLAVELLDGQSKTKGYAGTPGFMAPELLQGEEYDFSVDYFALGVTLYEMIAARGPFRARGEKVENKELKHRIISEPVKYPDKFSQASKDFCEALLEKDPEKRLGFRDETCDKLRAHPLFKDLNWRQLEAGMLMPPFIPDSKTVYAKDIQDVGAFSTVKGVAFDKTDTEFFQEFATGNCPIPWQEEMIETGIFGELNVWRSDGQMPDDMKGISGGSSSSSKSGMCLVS

CC1CCCN1c1nccc(-c2cnn3ncccc23)n1 (stereo not shown)  remaining binding (binding; 1 µM): 82%
COc1cnc(Nc2cccc(S(N)(=O)=O)c2)nc1N1CCN(c2ccccc2)C(=O)C1  remaining binding (binding, competition with immobilised ligand; 1 µM): 97%
COCCOc1nc(-c2ccc(Cl)nc2)nc2c1CN(C(=O)c1ncn3ccccc13)CC2  remaining binding (cell-free assay, competition with immobilised ligand; 0.1 µM): 100%
CN(C)c1nccc(-c2cnn3ncccc23)n1  remaining binding (binding; 1 µM): 79%
Nc1ncc2c(n1)-c1c([nH]c3ccc(C#CC4CC4)cc13)CCCC2  remaining binding (binding, competition with immobilised ligand; 1 µM): 90%
CN([C@@H]1CCc2c(CC(=O)O)c3cc(S(C)(=O)=O)ccc3n2C1)S(=O)(=O)c1ccc(F)cc1  remaining binding (cell-free assay, competition with immobilised ligand; 1 µM): 70%
F[C@@H]1CCN(c2nccc(-c3cnn4ncccc34)n2)C1  remaining binding (binding; 1 µM): 100%
O=C(Nc1c[nH]nc1C(=O)NC1CCNCC1)c1cc(F)cc(F)c1  remaining binding (binding, competition with immobilised ligand; 1 µM): 83%
N[C@H]1CCN(c2nccc(-c3cnn4ncccc34)n2)C1  remaining binding (binding; 1 µM): 100%
CNC(=O)[C@@H]1CC[C@@H](n2c(-c3ccc4cnccc4c3)nc3ccc(C(=O)NCc4cccc(C(N)=O)c4)cc32)C1  remaining binding (binding, competition with immobilised ligand; 1 µM): 67%
FC(F)(F)Oc1cccc(-c2cnc3ccc(-c4ccncc4)nn23)c1  remaining binding (cell-free assay, competition with immobilised ligand; 5 µM): 38%
CCN1CCN(Cc2ccc(C(=O)Nc3ccc(C)c(Oc4ccc5c(c4)CC(=O)N5)c3)cc2C(F)(F)F)CC1  remaining binding (binding, competition with immobilised ligand; 1 µM): 100%
CC1=C(C#N)C(c2ccc3c(c2)c(NC(=O)c2ccccc2C)nn3C)C(C#N)=C(C)N1  remaining binding (cell-free assay, competition with immobilised ligand; 1 µM): 88%
c1cncc(-c2cccc(Nc3nccc(NC4CCCCC4)n3)c2)c1  remaining binding (binding, competition with immobilised ligand; 10 µM): 44%
O=C(c1ccc(Nc2nccc(-c3cc4ccccc4s3)n2)cc1)N1CCC(N2CCCC2)CC1  remaining binding (binding, competition with immobilised ligand; 1 µM): 93%
CC(=O)N1CCC(c2ccc(C(=O)NC3=NCCN3)cc2C(F)(F)F)CC1  remaining binding (cell-free assay, competition with immobilised ligand; 1 µM): 95%
C[C@@H]1CCN(c2nccc(-c3cnn4ncccc34)n2)C1  remaining binding (binding; 1 µM): 77%
O=C(NCCCN1CCOCC1)c1ccc(Nc2nccc(-c3cc4ccccc4s3)n2)cc1  remaining binding (binding, competition with immobilised ligand; 1 µM): 74%
CS(=O)(=O)N1CCCC(NC(=O)[C@H](CCC2CCCCC2)NC(=O)c2ccc(CNc3ncnc4c3nnn4-c3ccccc3)cc2)C1 (stereo partly shown)  remaining binding (cell-free assay, competition with immobilised ligand; 0.1 µM): 94%
